Reference: ChEMBL document CHEMBL1833793 (Bioorg Med Chem Lett, 2011)
Calls of active or inactive are those of the source. The rule behind the calls is not given here.

How the values were obtained:
[1] = Plasma concentration in cPP-induced feeding rat model at 30 mg/kg, po after 2 hrs; assay type: ADME, organism-based; parameters: dose 30 mg/kg, route oral
How it was run: (§1)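 Satellite rats (n = 2/dose per week), cannulated in the lateral cerebral ventricle for the feeding study, dosed orally at 3, 10 or 30 mg/kg as a suspension in 20% HP-β-cyclodextrin. Plasma was sampled 1, 2, 4, 6 or 24 h after dosing, alongside i.c.v. cPP (0.6 nmol) feeding tests. Values are given as mean with SD.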

[2] = Drug uptake in brain of cPP-induced feeding rat model at 10 mg/kg, po after 2 hrs; assay type: ADME, organism-based; parameters: dose 10 mg/kg, route oral; conditions: read-out: Drug uptake
How it was run: (§2)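 Satellite rats (n = 2/dose) sampled each week alongside the cPP feeding test; Lu-series dosed po at 3, 10 or 30 mg/kg as suspension in 20% HP-β-cyclodextrin; plasma (ng/mL) and brain tissue (ng/g) levels taken at 1, 2, 4, 6 and 24 h post-dose; mean ± SD reported.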

[3] = target: T1, Neuropeptide Y receptor type 1 (Homo sapiens, UniProt P25929); test: Antagonist activity at human NPY1 receptor assessed as calcium mobilization by FLIPR assay; assay type: functional
T1 sequence (P25929 whole entry): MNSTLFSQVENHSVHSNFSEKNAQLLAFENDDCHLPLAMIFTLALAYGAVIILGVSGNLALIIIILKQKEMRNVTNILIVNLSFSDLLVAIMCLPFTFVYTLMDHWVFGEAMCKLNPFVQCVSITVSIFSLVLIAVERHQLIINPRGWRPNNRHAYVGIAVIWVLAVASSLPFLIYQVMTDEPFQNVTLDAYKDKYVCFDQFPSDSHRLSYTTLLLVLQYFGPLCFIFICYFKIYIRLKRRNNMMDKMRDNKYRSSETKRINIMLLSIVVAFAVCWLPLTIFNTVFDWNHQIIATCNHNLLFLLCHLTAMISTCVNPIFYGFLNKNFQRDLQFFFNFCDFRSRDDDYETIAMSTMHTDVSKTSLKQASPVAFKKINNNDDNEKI

Rattus norvegicus [4] = species on record: Rattus norvegicus; test: Inhibition of food intake in rat after 24 hrs starvation; assay type: functional, organism-based
Rattus norvegicus [5] = test: Inhibition of cPP-induced food intake in po dosed rat administered 1 to 24 hrs before cPP challenge measured for 1 hr; assay type: functional, organism-based
How it was run: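 Rats with lateral-ventricle cannulae dosed po with 20% cyclodextrin vehicle or drug (3, 10, 30 mg/kg) 1, 2, 4, 6 or 24 h before i.c.v. cPP (0.6 nmol); food intake monitored 1 h; randomized weekly crossover, n = 2/condition, 16–20 per group; percent of vehicle + cPP intake, one-way ANOVA with Newman–Keuls.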

[6] = Apparent permeability from basolateral to apical side of the human Caco2 cells; assay type: ADME, cell-based; conditions: Caco-2
[7] = Half life in Sprague-Dawley rat at 1 mg/kg, iv and 2 mg/kg, po by HPLC analysis; assay type: ADME, organism-based; conditions: in vivo
How it was run: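 Cannulated (jugular and carotid) male Sprague-Dawley rats, 200–250 g, n = 2; 1 mg/kg iv and 2 mg/kg po crossover after 24 h washout; dosed in 20% β-cyclodextrin pH-adjusted with methanesulfonic acid; 12 serial blood samples over 24 h; plasma by LC-MS/MS; noncompartmental analysis.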

[8] = Plasma protein binding in rat; assay type: ADME, cell-free; conditions: read-out: PPB (converted)
[9] = Drug uptake in rat brain at 10 mg/kg, po after 4 hrs; assay type: ADME, organism-based; parameters: dose 10 mg/kg, route oral; conditions: read-out: Drug uptake
How it was run: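 Rat single oral dose of 10 mg/kg, two animals; plasma and brain homogenate levels measured at 4 h and averaged; quantification limit 2 ng/mL plasma, 2 ng/g brain.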

[10] = Tmax in Sprague-Dawley rat at 1 mg/kg, iv and 2 mg/kg, po by HPLC analysis; assay type: ADME, organism-based; conditions: in vivo
How it was run: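 Male Sprague–Dawley rats (n = 2) with jugular and carotid cannulae, 200–250 g, dosed 1 mg/kg iv and 2 mg/kg po in crossover after a 24 h washout. Vehicle was 20% beta-cyclodextrin, pH adjusted with methanesulfonic acid. Twelve serial blood samples were taken over 24 h, plasma measured by HPLC-MS/MS, and parameters derived by noncompartmental analysis.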

Rattus norvegicus [11] = test: Antistress activity against chronic mild stress Sprague-Dawley rat model assessed as increase in sucrose consumption at 10 mg/kg, ip bid measured after 4 weeks; assay type: functional; conditions: route intraperitoneal
[12] = Half life in mouse at 1 mg/kg, iv and 2 mg/kg, po by HPLC analysis; assay type: ADME, organism-based; conditions: in vivo
[13] = target: Voltage-gated inwardly rectifying potassium channel KCNH2 (Homo sapiens, UniProt Q12809); test: Inhibition of human ERG by patch-clamp assay
Sequence of Voltage-gated inwardly rectifying potassium channel KCNH2 (Q12809 whole entry): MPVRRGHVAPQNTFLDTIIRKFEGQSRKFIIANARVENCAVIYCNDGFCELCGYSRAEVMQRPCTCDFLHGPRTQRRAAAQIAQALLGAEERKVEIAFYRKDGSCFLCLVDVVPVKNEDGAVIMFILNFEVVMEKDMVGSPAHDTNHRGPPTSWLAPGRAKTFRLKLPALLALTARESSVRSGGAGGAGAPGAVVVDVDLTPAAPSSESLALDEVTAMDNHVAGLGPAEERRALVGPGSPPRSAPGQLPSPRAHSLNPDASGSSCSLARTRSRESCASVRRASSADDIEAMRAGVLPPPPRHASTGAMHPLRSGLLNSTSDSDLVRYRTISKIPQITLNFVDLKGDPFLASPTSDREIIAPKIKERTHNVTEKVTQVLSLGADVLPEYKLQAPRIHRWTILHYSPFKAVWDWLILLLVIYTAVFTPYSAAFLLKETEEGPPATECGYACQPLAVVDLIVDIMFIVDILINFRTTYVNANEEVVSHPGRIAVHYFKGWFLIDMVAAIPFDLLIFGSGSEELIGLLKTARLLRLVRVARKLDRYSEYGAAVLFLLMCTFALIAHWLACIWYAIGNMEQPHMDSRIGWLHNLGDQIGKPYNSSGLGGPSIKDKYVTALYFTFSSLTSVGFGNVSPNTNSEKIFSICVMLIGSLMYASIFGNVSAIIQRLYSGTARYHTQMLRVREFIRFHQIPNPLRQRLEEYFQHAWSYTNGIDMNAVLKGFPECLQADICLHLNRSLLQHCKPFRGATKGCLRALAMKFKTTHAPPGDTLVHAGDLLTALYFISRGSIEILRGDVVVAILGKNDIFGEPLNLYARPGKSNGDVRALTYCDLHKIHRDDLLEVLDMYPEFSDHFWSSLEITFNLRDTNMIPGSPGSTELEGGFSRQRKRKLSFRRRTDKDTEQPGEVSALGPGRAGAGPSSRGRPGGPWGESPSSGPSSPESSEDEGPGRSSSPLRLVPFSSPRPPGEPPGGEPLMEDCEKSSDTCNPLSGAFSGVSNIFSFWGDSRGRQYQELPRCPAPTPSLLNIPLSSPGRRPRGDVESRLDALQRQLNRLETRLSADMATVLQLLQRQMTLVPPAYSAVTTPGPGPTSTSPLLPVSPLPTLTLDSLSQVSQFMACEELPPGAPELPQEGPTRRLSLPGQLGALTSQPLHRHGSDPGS

[14] = Volume of distribution at steady state in mouse at 1 mg/kg, iv and 2 mg/kg, po by HPLC analysis; assay type: ADME, organism-based; conditions: in vivo, read-out: Vdss
[15] = Plasma concentration in cPP-induced feeding rat model at 10 mg/kg, po after 2 hrs; assay type: ADME, organism-based; parameters: dose 10 mg/kg, route oral; how it was run: as §2
Cytochrome P450 2C9 = Cytochrome P450 2C9 (Homo sapiens, UniProt P11712); test: Inhibition of CYP2C9; assay type: ADME
Sequence of Cytochrome P450 2C9 (P11712 whole entry): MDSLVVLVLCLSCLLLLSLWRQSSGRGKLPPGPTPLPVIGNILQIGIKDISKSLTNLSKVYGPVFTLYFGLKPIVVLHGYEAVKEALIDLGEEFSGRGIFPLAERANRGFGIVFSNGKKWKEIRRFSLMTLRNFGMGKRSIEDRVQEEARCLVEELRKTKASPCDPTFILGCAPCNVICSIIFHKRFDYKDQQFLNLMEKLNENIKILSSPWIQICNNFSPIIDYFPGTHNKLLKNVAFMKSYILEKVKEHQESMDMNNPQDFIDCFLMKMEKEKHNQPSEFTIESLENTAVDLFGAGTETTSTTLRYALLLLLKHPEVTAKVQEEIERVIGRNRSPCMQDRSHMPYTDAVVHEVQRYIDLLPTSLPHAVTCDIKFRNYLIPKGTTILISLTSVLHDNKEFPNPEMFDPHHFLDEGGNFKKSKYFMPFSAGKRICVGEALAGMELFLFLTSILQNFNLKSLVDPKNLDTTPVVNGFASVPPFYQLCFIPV

[16] = Drug uptake in brain of cPP-induced feeding rat model at 30 mg/kg, po after 6 hrs; assay type: ADME, organism-based; parameters: dose 30 mg/kg, route oral; conditions: read-out: Drug uptake; how it was run: as §2
[17] = Plasma concentration in cPP-induced feeding rat model at 3 mg/kg, po after 4 hrs; assay type: ADME, organism-based; parameters: dose 3 mg/kg, route oral; how it was run: as §1
[18] = target: T2, Neuropeptide Y receptor type 5 (Rattus norvegicus, UniProt Q63634); test: Antagonist activity at rat NPY5 receptor; assay type: functional
T2 sequence (Q63634 whole entry): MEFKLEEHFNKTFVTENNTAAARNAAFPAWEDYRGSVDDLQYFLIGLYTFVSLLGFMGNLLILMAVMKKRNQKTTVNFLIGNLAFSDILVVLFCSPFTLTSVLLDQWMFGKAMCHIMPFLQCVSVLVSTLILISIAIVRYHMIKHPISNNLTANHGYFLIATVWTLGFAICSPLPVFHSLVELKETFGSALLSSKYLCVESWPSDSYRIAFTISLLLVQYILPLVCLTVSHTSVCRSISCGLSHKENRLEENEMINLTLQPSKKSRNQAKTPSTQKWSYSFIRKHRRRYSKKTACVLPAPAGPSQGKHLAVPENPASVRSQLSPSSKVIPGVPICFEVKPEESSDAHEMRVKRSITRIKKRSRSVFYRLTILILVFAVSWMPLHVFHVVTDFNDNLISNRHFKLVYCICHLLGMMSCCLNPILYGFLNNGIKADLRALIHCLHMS

[19] = Plasma concentration in cPP-induced feeding rat model at 3 mg/kg, po after 2 hrs; assay type: ADME, organism-based; parameters: dose 3 mg/kg, route oral; how it was run: as §2
[20] = Oral bioavailability in Sprague-Dawley rat at 2 mg/kg by HPLC analysis; assay type: ADME, organism-based; conditions: in vivo
How it was run: (§3)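 Male Sprague-Dawley rats (200–250 g, n = 2) with jugular and carotid cannulae, dosed 1 mg/kg iv and 2 mg/kg po in crossover after 24 h washout. Vehicle was 20% beta cyclodextrin, pH adjusted with methanesulfonic acid to give a solution. Automated serial blood sampling took 12 time points over 24 h. Plasma was quantified by HPLC-MS/MS, with noncompartmental analysis.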

[21] = Drug uptake in brain of cPP-induced feeding rat model at 30 mg/kg, po after 4 hrs; assay type: ADME, organism-based; parameters: dose 30 mg/kg, route oral; conditions: read-out: Drug uptake; how it was run: as §2
[22] = Plasma concentration in cPP-induced feeding rat model at 30 mg/kg, po after 1 hr; assay type: ADME, organism-based; parameters: dose 30 mg/kg, route oral; how it was run: as §1
[23] = Plasma concentration in cPP-induced feeding rat model at 10 mg/kg, po after 1 hr; assay type: ADME, organism-based; parameters: dose 10 mg/kg, route oral; how it was run: as §2
[24] = Volume of distribution at steady state in Sprague-Dawley rat at 1 mg/kg, iv and 2 mg/kg, po by HPLC analysis; assay type: ADME, organism-based; conditions: in vivo, read-out: Vdss; how it was run: as §3

CS(=O)(=O)NC[C@H]1CC[C@H](Nc2nc3c(s2)CCSc2ccccc2-3)CC1
concentration at 2 h [1]: 337 ng/mL | concentration at 2 h [2]: 244 ng/g | IC50 [3]: > 1 µM | inhibition (Rattus norvegicus [4]): inactive | inhibition (Rattus norvegicus [5]): Dose-dependent effect | Papp B→A [6]: 40.4 ×10⁻⁶ cm/s | half-life [7]: 6.3 h | fraction unbound [8]: 0.006 | concentration at 4 h [9]: 460 ng/g | Tmax [10]: 1.9 h | Activity (Rattus norvegicus [11]): >10% | half-life [12]: 8.2 h | IC50 [13]: > 10 µM | Vd [14]: 3.6 L/kg | concentration at 2 h [15]: 260 ng/mL | IC50 (Cytochrome P450 2C9): > 10 µM | concentration at 6 h [16]: 401 ng/g | concentration at 4 h [17]: 52 ng/mL | Ki [18]: 0.0014 µM | concentration at 2 h [19]: 87 ng/mL | bioavailability [20]: 92% | concentration at 4 h [21]: 643 ng/g | concentration at 1 h [22]: 267 ng/mL | concentration at 1 h [23]: 159 ng/mL | Vd [24]: 3.3 L/kg
